In article PMC6226116 (Clinical and Translational Science, 2018):
Where two headings read alike, the source gives them in different places. One block for each molecule: values may come before it.

What was measured:
[1] = type: in vivo, human
[2] = cited from earlier work
[3] = with tacrolimus; cited from earlier work
[4] = co‐administration of cyclosporine; cited from earlier work
P‐gp = conditions: LLC‐PK1‐P‐gp cell monolayers; cited from earlier work
[5] = cited from earlier work; remark: listed apart in the source
[6] = Cyclosporine and tacrolimus trough concentrations before the third dose; type: in vivo, human; conditions: tacrolimus 5 mg oral once daily, predose on day 3
Outline: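 Healthy adult male volunteers (n=12) took each test compound orally once daily for 3 days in separate treatment periods (100 mg as soft gelatin capsules; 5 mg). They fasted from 10 h before to 2 h after dosing and avoided CYP-affecting medications. Blood was drawn immediately before the day-3 dose, processed by a certified clinical laboratory, and plasma concentrations were measured by validated LC-MS/MS.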

[7] = both, human, plasma, oral, 100 mg
[8] = in the presence of cyclosporine vs apixaban alone
[9] = in the presence of tacrolimus vs apixaban alone
[10] = co‐administration with ketoconazole, humans

CL/F ([1]; apixaban 10 mg oral alone, arithmetic mean (SD) [minimum, maximum]): 5.8 L/h
T max ([1]; apixaban with tacrolimus 5 mg daily for 3 days, median [minimum, maximum]): 2.5 [1, 4] h
Vd/F [1, 7]: 45 L
half-life [1, 7]: 6.8 h
Tmax ([1]; both, human, plasma, po, 10 mg): 2.5 h
Vd/F ([1]; both, human, plasma, po, 10 mg): 89 L
half-life ([1]; both, human, plasma, po, 10 mg): 12.1 h
GMR for apixaban AUC(0–tlast) [1, 8]: 120%
GMR for apixaban AUC(0–∞) [1, 8]: 119%
GMR for apixaban C max [1, 8]: 143%
GMR for apixaban AUC(0–tlast) [1, 9]: 78%
GMR for apixaban AUC(0–∞) [1, 9]: 77%
GMR for apixaban C max [1, 9]: 87%
increase in apixaban exposure ([1]; with cyclosporine co-administration): 20%
decrease in apixaban exposure ([1]; with tacrolimus co-administration): 22%
Compound: COc1ccc(-n2nc(C(N)=O)c3c2C(=O)N(c2ccc(N4CCCCC4=O)cc2)CC3)cc1 [Apixaban]
increase in apixaban AUC ([2]; administration with diltiazem): 1.4 fold
increase in apixaban C max ([2]; administration with diltiazem): 1.3 fold
increase in apixaban AUC [2, 10]: twofold
increase in apixaban C max [2, 10]: 1.6 fold

Compound: CC(C)c1c(C(=O)Nc2ccccc2)c(-c2ccccc2)c(-c2ccc(F)cc2)n1CC[C@@H](O)C[C@@H](O)CC(=O)O [atorvastatin]
impact on atorvastatin pharmacokinetics [3]: no impact

Compound: COc1cc2c(c(OC)c1OC)-c1ccc(OC)c(=O)cc1[C@@H](NC(C)=O)CC2 [colchicine]
increase in colchicine AUC(0–∞) [4]: 215%
increase in colchicine C max [4]: 224%

Compound: CC(=O)N1CCN(c2ccc(OCC3COC(Cn4ccnc4)(c4ccc(Cl)cc4Cl)O3)cc2)CC1 (stereo not shown) [ketoconazole]
inhibition of apixaban efflux (P‐gp): extensively inhibited

Compound: COc1ccc2c(O[C@@H]3C[C@H]4C(=O)N[C@]5(C(=O)NS(=O)(=O)C6CC6)C[C@H]5/C=C\CCCCN(C)C(=O)[C@@H]4C3)cc(-c3nc(C(C)C)cs3)nc2c1C [simeprevir]
increase in AUC(0‐24) of simeprevir ([5]; with cyclosporine): 5.8 fold
increase in C max of simeprevir ([5]; with cyclosporine): 4.7 fold
increase in AUC(0‐24) of simeprevir ([5]; with tacrolimus): 85%
increase in Cmax of simeprevir ([5]; with tacrolimus): 79%

trough concentration, mean (SD) [6]: 3.8 (2.3) ng/mL
Compound: C=CC[C@@H]1/C=C(\C)C[C@H](C)C[C@H](OC)[C@H]2O[C@@](O)(C(=O)C(=O)N3CCCC[C@H]3C(=O)O[C@H](/C(C)=C/[C@@H]3CC[C@@H](O)[C@H](OC)C3)[C@H](C)[C@@H](O)CC1=O)[C@H](C)C[C@@H]2OC [tacrolimus]
